Data taken from ChEMBL document CHEMBL3227967, “Quantitative structure-activity relationships in 1-aryl-2-(alkylamino)ethanol antimalarials” (J Med Chem, 1979).

test system: not listed separately; experiment: Lipophilicity, log P of the compound in 0.1 N HCl solution; assay type: physicochemical; conditions: 0.1 N HCl solution; read-out: logP
Outline: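 Partition coefficients of the hydrochloride salts were measured from 0.1 N HCl solution unless a footnote says otherwise. Some entries were not measured. They were calculated by adding the Δlog P of the corresponding phenanthrene analogues to the measured log P of a reference hydrochloride.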

SMILES | logP
CC(C)(C)c1cc(C(O)CC2CCCCN2)c2cc(Cl)ccc2n1 (centres undefined) | 2.74
CC(C)(C)c1cc(C(O)CC2CCCCN2)c2ccccc2n1 (centres undefined) | 2.03
CCCCCCCN(CCCCCCC)CC(O)c1cc2ccncc2c2cc(Br)ccc12 (centres undefined) | 4.89
OC(CC1CCCCN1)c1cc(C2CCCCC2)nc2ccccc12 (centres undefined) | 2.56
CCCCCCN(CCCCCC)CC(O)c1ccc(Cl)c2ncccc12 (centres undefined) | 3.69
OC(CN1C=CN(c2ccccc2)C=C1)c1cc(-c2ccc(Cl)cc2)nc2c(Cl)cc(Cl)cc12 (centres undefined) | 6.11
CCCCCCN(CCCCCC)CC(O)c1cc2ccccc2c2ccccc12 (centres undefined) | 4.94
CCCCCCCN(CCCCCCC)CC(O)c1cc2ccc(Br)cc2c2cccnc12 (centres undefined) | 4.89
CCCCN(CCCC)CC(O)c1ccc(Cl)c2c(C)ccnc12 (centres undefined) | 2.31
CCCCN(CCCC)CC(O)c1cnc2c(C(F)(F)F)cccc2c1Cl (centres undefined) | 2.63
CCCCNCC(O)c1cc(-c2ccccc2)nc2ccccc12 (centres undefined) | 1.87
OC(CC1CCCCN1)C1CC=Nc2c1cccc2C(F)(F)F (centres undefined) | 1.12
CCN1C=CN(CC(O)c2cc(-c3ccc(F)cc3)nc3cc(F)ccc23)C=C1 (centres undefined) | 3.32
CCCCN(CCCC)CC(O)c1cc(-c2ccc(Cl)cc2)c2cc(-c3ccccc3)ccc2n1 (centres undefined) | 5.67
CCCCCCCN(CCCCCCC)CC(O)c1cccc2ccc3c4ccccc4cc(Br)c3c12 (centres undefined) | 7.69
Cc1ccc(Oc2cc(C(O)CC3CCCCN3)c3ccccc3n2)cc1 (centres undefined) | 2.69
CCCCCN(CCCCC)CC(O)c1cc2ccccc2c2ccccc12 (centres undefined) | 4.01
CCNCC(O)c1cc(-c2ccccc2)nc2ccccc12 (centres undefined) | 0.99
CCN(CC)CC(O)c1cc(-c2ccccc2)nc(-c2ccccc2)c1 (centres undefined) | 2.54
OC(CN1CCCCCC1)c1cc(Cl)c2nc(-c3ccccc3)ccc2c1 (centres undefined) | 3.62
CCCCCNCC(O)c1cc(-c2ccccc2)nc(-c2ccccc2)c1 (centres undefined) | 3.97

SMILES | logP
CCCCCCCN(CCCCCCC)CC(O)c1cc2ccccc2c2cccnc12 (centres undefined) | 4.03
N#CCCN(CC(O)c1cc2ccccc2c2ccccc12)C1CCCCC1 (centres undefined) | 2.27
CCCCN(CCCC)CC(O)c1cc(-c2cccc(O)c2)nc2c(Cl)cc(Cl)cc12 (centres undefined) | 3.75
OC(CC1CC2CCN1CC2)c1cc2ccccc2c2cc(Br)ccc12 (centres undefined) | 2.98
CCCCN(CCCC)CC(O)c1cc(-c2ccccc2C(F)(F)F)nc(C(F)(F)F)c1 (centres undefined) | 3.97
CCCCCCCN(CCCCCCC)CC(O)c1cc2ccccc2c2ccccc12 (centres undefined) | 5.94
CC(C)c1cc(C(O)CC2CCCCN2)c2ccccc2n1 (centres undefined) | 1.58
CCCCNCC(O)c1cc(-c2ccccc2)nc(-c2ccccc2)c1 (centres undefined) | 3.47
OCCN(CC(O)c1cc2ccccc2c2ccccc12)C1CCCCC1 (centres undefined) | 2
OC(CN1CCCCC1)c1cc2ccccc2c2sccc12 (centres undefined) | 1.73
O=C(Nc1cccc(C(F)(F)F)c1)c1cc(C(O)CC2CCCCN2)c2cccc(C(F)(F)F)c2n1 (centres undefined) | 2.3
CCCCN(CCCC)CC(O)c1c(OC)c2ccccc2c2ccccc12 (centres undefined) | 2.55
CC(C)(C)CC(C)(C)NCC(O)c1c2ccccc2cc2ccccc12 (centres undefined) | 3.46
CCCCN(CCCC)CC(O)c1cc(-c2ccccc2)nc(-c2ccccc2)c1 (centres undefined) | 4.17
CCCCN(CCCC)CC(O)c1cc(Cl)cc2c(C)ccnc12 (centres undefined) | 2.31
OC(c1cc(-c2ccccc2)nc(-c2ccccc2)c1)C1CCCCN1 (centres undefined) | 3.18
CN(C)CC(O)c1cc(-c2ccccc2)nc(-c2ccccc2)c1 (centres undefined) | 2.25
CCCCNCC(O)c1cc2ccccc2c2ccccc12 (centres undefined) | 2.3
OC(CN1C=COC=C1)c1cc(-c2ccc(Cl)cc2)nc2cc(Cl)ccc12 (centres undefined) | 1.14
CCCCCNCC(O)c1cc2ccccc2c2ccccc12 (centres undefined) | 2.8
CCCCCCN(CCCCCC)CC(O)c1cc(-c2ccccc2)nc(-c2ccccc2)c1 (centres undefined) | 6.11

SMILES | logP
OC(CC1CCCCN1)c1ccnc2ccccc12 (centres undefined) | 0.05
CCCCCNCC(O)c1cc(-c2ccccc2)nc2ccccc12 (centres undefined) | 2.37
CCCCN(CCCC)CC(O)c1cnc2c(C)cc(C)cc2c1Cl (centres undefined) | 2.87
Cc1ccc(Oc2cc(C(O)CC3CCCCN3)c3cc(Cl)ccc3n2)cc1 (centres undefined) | 3.4
CCCCN(CCCC)CC(O)c1cc(Cl)cc2cccnc12 (centres undefined) | 1.75
CCCCN(CCCC)CC(O)c1ccc(Cl)c2ccccc12 (centres undefined) | 2.19
NCC(O)c1cc2ccc(C(F)(F)F)cc2c2cc(C(F)(F)F)ccc12 (centres undefined) | 2.19
CCCCCN(CCCCC)CC(O)c1cc(-c2ccccc2)nc(-c2ccccc2)c1 (centres undefined) | 5.18
CCCCN(CCCC)CC(O)c1cc(-c2ccc(Cl)cc2)c2cc(OC)c(Cl)cc2n1 (centres undefined) | 4.4
CCCCCCCN(CCCCCCC)CC(O)c1cc(-c2ccccc2)nc2ccccc12 (centres undefined) | 5.51
O=C(O)CCNCC(O)c1cc2ccccc2c2ccccc12 (centres undefined) | 0.6
CCCNCC(O)c1cc(-c2ccccc2)nc2ccccc12 (centres undefined) | 1.43
CCCCCCN(CCCCCC)CC(O)c1cc(-c2ccccc2)nc2ccccc12 (centres undefined) | 4.51
CCCN(CCC)CC(O)c1cc(-c2ccccc2)nc2ccccc12 (centres undefined) | 1.69
CCCN(CCC)CC(O)c1cc2ccccc2c2ccccc12 (centres undefined) | 2.12
CCCCN(CCCC)CC(O)c1cnc2c(C(F)(F)F)cccc2c1 (centres undefined) | 1.92
OC(CN1C=CN(c2ccccc2)C=C1)c1cc(-c2ccc(F)cc2)nc2cc(F)ccc12 (centres undefined) | 4.26
CCCCN(CCCC)CC(O)c1cnc2c(-c3ccccc3)cccc2c1Cl (centres undefined) | 3.71
CCCCCCCN(CCCCCCC)CC(O)c1ccc(Cl)c2c(C)ccnc12 (centres undefined) | 5.25
CCCCCCN(CCCCCC)CC(O)c1ccc2cc(Cl)cc(Cl)c2n1 (centres undefined) | 4.4
CCCCNCC(O)c1cc(/C=C/c2ccc(C(F)(F)F)cc2)nc(/C=C/c2ccc(C(F)(F)F)cc2)c1 (centres undefined) | 6.67

SMILES | logP
CCCCCCCN(CCCCCCC)CC(O)c1cc2c(Cl)cc(Cl)cc2c2ccc(C)nc12 (centres undefined) | 6.01
CCCCCCCCN(CCCCCCCC)CC(O)c1cc(-c2ccc(Cl)c(Cl)c2)nc2ccc(OC)cc12 (centres undefined) | 8.34
CCN(CC)CC(O)c1cc(Cl)cc2cccnc12 (centres undefined) | 0.12
OC(CC1CCNCC1)c1cc2ccc(C(F)(F)F)cc2c2cc(C(F)(F)F)ccc12 (centres undefined) | 3.34
CCCCN(CCCC)CC(O)c1cc(OC)c2cc(OC)c(Cl)cc2n1 (centres undefined) | 1.71
CCNCC(O)c1cc(-c2ccccc2)nc(-c2ccccc2)c1 (centres undefined) | 2.59
CCN(CC)CC(O)c1ccc(Cl)c2c(C)ccnc12 (centres undefined) | 0.68
OC(CC1CCCCN1)c1cc(C(F)(F)F)nc2ccccc12 (centres undefined) | 0.93
CCCCCCN(CCCCCC)CC(O)c1cc(Cl)c2nc(-c3ccccc3)ccc2c1 (centres undefined) | 5.65
Cc1cc(C(O)CN2CCCCCC2)cc2ccc(-c3ccccc3)nc12 (centres undefined) | 3.47
CCCCCCCN(CCCCCCC)CC(O)c1cc2ncccc2c2ccccc12 (centres undefined) | 4.03
Cc1cc(-c2ccccc2)nc2c(C)cc(C(O)CN3CCCCCC3)cc12 (centres undefined) | 4.03
CCCCN(CCCC)CC(O)c1cc(OC)c2cc(Cl)cc(Cl)c2n1 (centres undefined) | 2.44
CCCCN(CCCC)CC(O)c1cnc2c(Cl)cc(Cl)cc2c1 (centres undefined) | 2.46
CCN(CC)CC(O)c1cc(Cl)cc2c(C)ccnc12 (centres undefined) | 5.25
CCC1C[N+]2(CC(O)c3ccnc4ccc(OC)cc34)CCC1CC2 (centres undefined) | 2.31
CNCC(O)c1cc2ccccc2c2ccccc12 (centres undefined) | 0.98
OC(CN1CCCCC1)c1c2ccccc2nc2c1ccc1ccccc12 (centres undefined) | 3.51
OC(CN1CCCCCC1)c1ccc2c(Cl)cc(-c3ccccc3)nc2c1 (centres undefined) | 3.62
CCCCN(CCCC)CC(O)c1ccc2cc(Cl)cc(Cl)c2n1 (centres undefined) | 2.46
CCCCCCN(CCCCCC)CC(O)c1cnc2cc(Cl)ccc2c1Cl (centres undefined) | 5.4

same assay, conditions: buffer

SMILES | logP
CCCCCCCCCN(CCCCCCCCC)CCC(O)c1cc2ccc(C(F)(F)F)cc2c2cc(C(F)(F)F)ccc12 (centres undefined) | 9.77
CCCCCCCN(CCCCCCC)CC(O)c1cc(-c2ccc(Cl)c(Cl)c2)nc(-c2ccc(Cl)c(Cl)c2)c1 (centres undefined) | 9.95

test system: Plasmodium berghei; experiment: Antimalarial activity against Plasmodium berghei; assay type: functional; conditions: not given

SMILES | log(1/C)
CC(C)(C)c1cc(C(O)CC2CCCCN2)c2cc(Cl)ccc2n1 (centres undefined) | 2.48
CC(C)(C)c1cc(C(O)CC2CCCCN2)c2ccccc2n1 (centres undefined) | 2.08
CCCCCCCN(CCCCCCC)CC(O)c1cc2ccncc2c2cc(Br)ccc12 (centres undefined) | 2.12
